SIAE inh: inhibitors of human sialic acid acetylesterase SIAE; hit rate 0.69% among 370,000; SIAE FP-Rh probe binding, fluorescence polarization; AID 1053197; inhibition, % at 9.66 µM; Q9HAT2;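 active = inhibition above a cutoff: mean of compounds within the control limits plus 3 SD of those, cut at about 17% in these data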;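 also: 0% = plate median of compound wells and 100% = probe without SIAE protein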
Target sequence (Q9HAT2 whole entry, looked up): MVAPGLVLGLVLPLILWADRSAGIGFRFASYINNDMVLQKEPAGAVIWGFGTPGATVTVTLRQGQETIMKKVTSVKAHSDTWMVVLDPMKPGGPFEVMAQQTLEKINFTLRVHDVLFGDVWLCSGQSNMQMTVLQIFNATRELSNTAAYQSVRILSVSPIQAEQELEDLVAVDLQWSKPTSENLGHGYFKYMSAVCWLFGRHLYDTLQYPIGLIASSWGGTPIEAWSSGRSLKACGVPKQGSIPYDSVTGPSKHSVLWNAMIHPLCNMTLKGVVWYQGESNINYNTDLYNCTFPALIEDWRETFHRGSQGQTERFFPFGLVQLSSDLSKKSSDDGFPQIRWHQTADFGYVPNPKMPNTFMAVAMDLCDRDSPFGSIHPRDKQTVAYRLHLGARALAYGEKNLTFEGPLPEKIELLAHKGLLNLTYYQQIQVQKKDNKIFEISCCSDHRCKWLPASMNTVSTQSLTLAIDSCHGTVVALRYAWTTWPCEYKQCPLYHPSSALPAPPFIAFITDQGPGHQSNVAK
PRMT1 FP inh: blocks human protein arginine methyltransferase 1 | recombinant PRMT1, activity-based probe fluorescence polarization | Q99873 | hit rate 1.3% among 370,000 | inhibition, % at 2.79 µM;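 active = inhibition above about 21% made by adding two undisclosed values, limit read from the data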
TCR-CD3 inh: human TCR-CD3 binding inhibition; TAMRA-labeled TCR probe fluorescence, biochemical; hit rate 0.37% among 360,000; AID 651800; inhibition, % at 9.4 µM; in the data active = inhibition above about 19%;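 also: recombinant mutant TCR 2C K166C tagged with TAMRA read by polarization; 0% = receptor in buffer alone and 100% = receptor with positive control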
HTRA1 inhibitor: HTRA1 (human) protease inhibition | recombinant HTRA1, FP-rhodamine activity-based probe, fluorescence polarization | inhibition, % at 5.96 µM | hit rate 0.5% among 340,000 | AID 504803 | Q92743; in the data active = inhibition above about 36%;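 also: 0% = enzyme with DMSO and 100% = wells lacking enzyme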
rCAG binder-1: molecules binding r(CAG) RNA repeats | AID 651821 | hit rate 1.3% among 370,000 | r(CAG) RNA repeat, TO-PRO-1 dye displacement fluorescence | inhibition, % at 3 µM;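 active = inhibition above the plate cutoff, the mean of all test compounds on that plate plus 3 SD, cut at about 35% in these data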;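 also: 0% = DMSO alone and 100% = 100 µM mitoxantrone as full dye displacement; higher means more dye released from RNA so lower well fluorescence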
mABHD4 FP: inhibits mouse alpha/beta hydrolase domain 4 | Q8VD66 | purified mABHD4, FP-Rh probe fluorescence polarization | hit rate 0.54% among 370,000 | inhibition, % at 8.92 µM;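 active = inhibition exceeding the mean over every tested compound plus 3 SD, cut at about 30% in these data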;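 also: 0% = plate median of compound wells and 100% = S159A mutant with DMSO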
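Assay system: mouse ABHD4 enzyme, wild type / Also added: fluorescent activity-based probe FP-Rh / Doses: single nominal dose of 8.92 µM, 0.89% DMSO final / Timing: 45 min compound pre-incubation plus 60 min probe step, 25 °C / Signal: FP readout, ex 525 nm / em 598 nm / Control set: S159A mutant/DMSO as 100%, compound-well median as 0%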
rCAG bind conf: r(CAG) RNA repeat binding, confirmation; AID 652065; shares compounds with rCAG binder-1; hit rate 70% among 4,300; TO-PRO-1 dye displacement fluorescence; inhibition, % at 3 µM;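 active = inhibition above a per-plate cutoff, the mean inhibition of sample wells plus 3 SD, cut at about 35% in these data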;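 also: loss of TO-PRO-1 fluorescence as compound displaces dye from 1x1 AA loop RNA; 0% = DMSO only wells and 100% = 100 µM mitoxantrone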
DNA CAG counter: disrupts DNA CAG TO-PRO-1 complex, flagging rCAG hits; shares compounds with rCAG binder-1; d(CAG) DNA oligo TO-PRO-1 dye displacement, fluorescence; inhibition, % at 3 µM; hit rate 94% among 4,300; AID 652068;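 active = inhibition above its plate's cutoff, the mean test-well inhibition plus 3 SD, cut at about 4.8% in these data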;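 also: 0% = DNA dye mix with DMSO and 100% = 100 µM mitoxantrone; hits displace the dye from DNA and so lower well fluorescence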
dCAG dye DR: counter-screen for rCAG binders: inhibitors of DNA CAG TO-PRO-1 complex | shares compounds with rCAG binder-1 | DNA CAG/GTC duplex TO-PRO-1 dye displacement fluorescence | IC50, µM | hit rate 20% among 250 | AID 686960; in the data active = IC50 below about 10 µM
dCAG TOPRO ctr: counter-screen for rCAG binders: DNA CAG TO-PRO-1 complex inhibitors, late stage; shares compounds with rCAG binder-1; d(CAG) DNA duplex TO-PRO-1 dye displacement, fluorescence; IC50, µM; hit rate 80% among 30; AID 720649
rCAG binder-2: molecules binding r(CAG) RNA repeats, late stage dose response. hit rate 100% among 30. shares compounds with rCAG binder-1. IC50, µM. r(CAG) RNA TO-PRO-1 dye displacement, fluorescence. AID 720651
Numbers without * were called inactive; i = inactive; . = not tested or not shown. Compounds with a hit are over-represented: about 3.5% of the library has one in this group of screens. Unless noted, no rule for the calls is given here.

SMILES	SIAE inh	PRMT1 FP inh	TCR-CD3 inh	HTRA1 inhibitor	rCAG binder-1	mABHD4 FP	rCAG bind conf	DNA CAG counter	others
CN(C(=O)CCn1nnc(-c2cccs2)n1)C1CCCCC1	-5	-1	.	.	3	0	.	.
CCCCN(C)C(=O)c1ccc2c(c1)NC(=O)C(C)(C)O2	6	-3	.	.	-1	1	.	.
O=C(CCc1ccccc1)NNC(=O)c1ccccc1C(=O)O	-2	-1	8	8	0	7	.	.
Cc1ccc(C(=O)C2CCN(CC(=O)N3CC(C)CC(C)C3)CC2)cc1 (stereo unspecified)	-1	1	.	.	2	9	.	.
Cc1ccc([C@H]2C(C(=O)O)=CC[C@@H](c3cccs3)N2S(=O)(=O)c2ccc(C)cc2)cc1	1	3	6	-7	61*	12	48*	17*
COc1ccc(CN2C(=O)[C@@](O)(c3cccn3C)c3cc(Br)ccc32)cc1	-2	0	.	.	3	-10	.	.
CCCCC(NC(=O)Cc1c(C)c2cc3c(C)c(C)oc3c(C)c2oc1=O)C(=O)O (stereo unspecified)	-3	1	-6	4	38*	-10	41*	9.7*
CCCC1CCC2(CC1)CCC2OC(=O)Nc1ccc(C)cc1 (stereo unspecified)	3	-3	.	.	.	-11	.	.
Cc1cc(C)c2nc(N3C(=O)C(O)=C(C(=O)c4ccco4)C3c3ccco3)sc2c1 (stereo unspecified)	-15	13	9	-17	81*	-16	82*	49*
CCCCCCNC(=O)C1CSCCS(=O)(=O)N1Cc1ccc(F)cc1 (stereo unspecified)	2	-3	.	.	-3	2	.	.
Cc1ccc(CNC(=O)OC(C)(C)C)c(/C=C/S(=O)(=O)NCc2ccc(F)cc2)c1	-1	-7	.	.	-2	-10	.	.
COC(=O)C1CN(Cc2ccc(F)cc2)CCS(=O)(=O)N1Cc1cn(CCOC(C)=O)nn1 (stereo unspecified)	-6	3	.	.	-1	8	.	.
Cc1ccc(Cn2cc(CN(C(C)(C)C)S(=O)(=O)c3ccccc3Br)nn2)cc1	1	1	.	.	-1	0	.	.
O=C(CCCN1C(=O)/C(=C\c2ccccc2)SC1=S)Nc1ccc(O)cc1C(=O)O	7	6	5	-4	80*	5	68*	32*
Cc1ccc(-n2c(SCC(=O)N/N=C/C=C\c3ccco3)nnc2-c2ccccc2)cc1	2	12	.	.	5	-3	.	.
O=C(Nc1ccc(S(=O)(=O)Nc2ncccn2)cc1)c1ccccc1NS(=O)(=O)c1ccc(F)cc1	-8	2	-2	-2	60*	0	29	6.5*
CC(C)(C)c1ccc(/C=C2\Oc3cc(O)ccc3C2=O)cc1	-4	0	1	-26	58*	-14	50*	16*
CN1C/C(=C/c2ccccc2)N2C(=O)C[C@@H](c3ccccc3)N=C12	-1	3	.	.	-2	9	.	.
C=CCNC(=O)CSc1nc2c(c(=O)[nH]1)CCCC2	3	7	.	.	4	2	.	.
N#C/C(C(=O)Nc1ccc(Cl)cc1)=C(/S)Nc1ccccc1	6	91*	-1	-37	56*	20	71*	24*	dCAG dye DR=i
CCCCOc1ccc(C(=O)N/C(=C/C=C/c2ccccc2)C(=O)O)cc1	-3	5	2	-18	56*	-10	54*	19*
